Active and inactive are the calls of the source. No cut-off for these calls is given here.
Columns and labels:
MDA-MB-435 [1] = assay: Increase of mitochondrial superoxide accumulation in human MDA-MB-435 cells at IC50 to 3 times IC50 after 24 hrs by flow cytometry; assay type: functional, cell-based
How it was run: (§1)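 Cells were drug-treated at two concentrations for 24 h, then loaded with 5 μM MitoSOX Red for 10 min at 37 °C and washed three times in HBSS. Cells were either viewed by fluorescence microscopy or trypsinized, washed twice in HBSS and read by flow cytometry; untreated cells served as control.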

HEY = assay: Cytotoxicity against human HEY cells after 72 hrs by MTT assay; assay type: functional, cell-based
How it was run: (§2)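 Cells were attached overnight, then continuously exposed to drug for 72 h. MTT (0.5 mg/mL final) was added for 4 h at 37 °C, formazan dissolved in DMSO, and A570 read; all in triplicate. IC50 came from log(concentration) vs % cells killed. Media: RPMI-1640 for HT29, HCT116 p53+/+ and p53−/−, and HEY; DMEM for MDA-MB-435 and UMUC3; all with 10% FBS, 37 °C, 5% CO₂.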

HCT-116 [2] = assay: Cytotoxicity against human HCT116 cells […] after 72 hrs by MTT assay; assay type: functional, cell-based; conditions: HCT-116, 72 h; how it was run: as §2
MDA-MB-435 [3] = assay: Induction of apoptosis in human MDA-MB-435 cells assessed as apoptotic cells at 10 uM after 24 hrs using by annexin V and propidium iodide staining by flow cytometry relative to control; assay type: functional
How it was run: (§3)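 Treatment was 10 μM for 24 and 48 h, with an untreated 48 h control run in parallel. Floating and adherent cells were pooled and stained with annexin V-FITC/propidium iodide, then read by flow cytometry (FITC and PE channels). Quadrants: annexin−/PI− viable; annexin+/PI− early apoptotic; annexin+/PI+ late apoptotic; lower right necrotic/debris.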

MDA-MB-435 [4] = assay: Induction of apoptosis in human MDA-MB-435 cells assessed as apoptotic cells at 10 uM after 48 hrs using by annexin V and propidium iodide staining by flow cytometry relative to control; assay type: functional; how it was run: as §3
MDA-MB-435 [5] = assay: Induction of apoptosis in human MDA-MB-435 cells assessed as viable cells at 10 uM after 48 hrs using by annexin V and propidium iodide staining by flow cytometry relative to control; assay type: functional; conditions: MDA-MB-435, 48 h, read-out: Activity; how it was run: as §3
MDA-MB-435 [6] = assay: Induction of apoptosis in human MDA-MB-435 cells assessed as up-regulation of p53 protein expression at 1 uM after 24 to 72 hrs by Western blotting; assay type: functional, cell-based
How it was run: (§4)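 Cells were treated with 1 μM for 24–72 h and lysed in 50 mM Tris-HCl pH 7.5, 150 mM NaCl, 1% NP-40. Equal protein (BCA) was run on 10% tris-glycine SDS-PAGE and blotted to nitrocellulose. Membranes were blocked in 5% BSA/PBS for 1 h, probed overnight at 4 °C with anti-p53 or anti-caspase-9 (plus tubulin/GAPDH antibodies), and detected by HRP secondary with ECL imaging.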

MDA-MB-435 [7] = assay: Induction of apoptosis in human MDA-MB-435 cells assessed as necrotic cells at 10 uM after 24 hrs using by annexin V and propidium iodide staining by flow cytometry relative to control; assay type: functional; how it was run: as §3
MDA-MB-435 [8] = assay: Induction of apoptosis in human MDA-MB-435 cells assessed as necrotic cells at 10 uM after 48 hrs using by annexin V and propidium iodide staining by flow cytometry relative to control; assay type: functional; how it was run: as §3
MDA-MB-435 [9] = assay: Induction of apoptosis in human MDA-MB-435 cells assessed as viable cells at 10 uM after 24 hrs using by annexin V and propidium iodide staining by flow cytometry relative to control; assay type: functional; conditions: MDA-MB-435, 24 h, read-out: Activity; how it was run: as §3
UMUC3 = assay: Cytotoxicity against human UM-UC-3 cells after 72 hrs by MTT assay; assay type: functional, cell-based; conditions: UMUC3, 72 h; how it was run: as §2
NCI/ADR-RES = assay: Cytotoxicity against human NCI/ADR-RES cells after 72 hrs by MTT assay; assay type: functional, cell-based
MDA-MB-435 [10] = assay: Induction of apoptosis in human MDA-MB-435 cells assessed as pre-necrotic cells at 10 uM after 24 hrs using by annexin V and propidium iodide staining by flow cytometry relative to control; assay type: functional; how it was run: as §3
MDA-MB-435 [11] = assay: Induction of apoptosis in human MDA-MB-435 cells assessed as decrease of caspase 9 protein expression at 1 uM after 24 to 72 hrs by Western blotting relative to control; assay type: functional; how it was run: as §4
[12] = Octanol-water distribution coefficient, log P of the compound; assay type: physicochemical
MDA-MB-435 [13] = assay: Cytotoxicity against human MDA-MB-435 cells at 1 uM after 24 hrs using crystal violet staining by colony formation assay; assay type: functional, cell-based
How it was run: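 Cells were plated at 1000 per well, attached overnight, and exposed to 1 μM for 24 h. They were then washed and grown in fresh medium for 8–10 days until colonies formed, fixed in 1% glutaraldehyde for 30 min, and stained with 2% crystal violet for 30 min. Vehicle was DMSO.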

HT-29 = assay: Cytotoxicity against human HT-29 cells after 72 hrs by MTT assay; assay type: functional, cell-based; conditions: HT-29, 72 h; how it was run: as §2
5637 = assay: Cytotoxicity against human 5637 cells after 72 hrs by MTT assay; assay type: functional, cell-based; conditions: Homo sapiens, 5637, 72 h
MDA-MB-435 [14] = assay: Cytotoxicity against human MDA-MB-435 cells after 72 hrs by MTT assay; assay type: functional, cell-based; conditions: MDA-MB-435, 72 h; how it was run: as §2
HCT-116 [15] = assay: Cytotoxicity against p53 deficient human HCT116 cells […] after 72 hrs by MTT assay; assay type: functional, cell-based; conditions: HCT-116, 72 h; how it was run: as §2
MDA-MB-435 [16] = assay: Induction of apoptosis in human MDA-MB-435 cells assessed as pre-necrotic cells at 10 uM after 48 hrs using by annexin V and propidium iodide staining by flow cytometry relative to control; assay type: functional; how it was run: as §3
MDA-MB-435 [17] = assay: Increase of mitochondrial superoxide accumulation in human MDA-MB-435 cells at IC50 to 3 times IC50 after 24 hrs by fluorescence microscopic analysis; assay type: functional, cell-based; how it was run: as §1

Row | logP [12] | Structure (SMILES) | Activity (MDA-MB-435 [1]) | IC50 (HEY) [µM] | IC50 (HCT-116 [2]) [µM] | IC50 (UMUC3) [µM] | IC50 (NCI/ADR-RES) [µM] | Activity (MDA-MB-435 [13]) | IC50 (HT-29) [µM] | IC50 5637 [µM] | IC50 (MDA-MB-435 [14]) [µM] | IC50 (HCT-116 [15]) [µM] | further results
1 | 2.54 | C#CC(=O)N(c1cc(OC)cc(OC)c1)C(C(=O)NC1CCCCC1)c1ccc(OC)cc1 (stereo not drawn) | Active | 4.4 | 12.5 | > 20 | 0.3 | Active | 6.3 | 2.2 | 5.4 | 11 | Activity (MDA-MB-435 [3]): 1%; Activity (MDA-MB-435 [4]): 3%; viability at 10 µM (MDA-MB-435 [5]): 53%; Activity (MDA-MB-435 [6]): Active; Activity (MDA-MB-435 [7]): 2%; Activity (MDA-MB-435 [8]): 35%; viability at 10 µM (MDA-MB-435 [9]): 95%; Activity (MDA-MB-435 [10]): 2%; fold change (FC) (MDA-MB-435 [11]): 2; Activity (MDA-MB-435 [16]): 9%
2 | 3.88 | C#CC(=O)N(c1cccc(C(F)(F)F)c1)C(C(=O)NC1CCCCC1)c1cccs1 (stereo not drawn) |  | 5.2 | 8.3 | > 20 | 0.4 | Active | 6 | 1.6 | 6.9 | 10.4 | 
3 | 2.55 | C#CC(=O)N(c1cccc(OC)c1)C(C(=O)NC1CCCC1)c1cccs1 (stereo not drawn) |  | 1.9 | 7.2 | 6.9 | 0.3 | Active | 2.3 | 0.3 | 1.7 | 5.6 | 
4 | 3.86 | C#CC(=O)N(c1cccc(C(F)(F)F)c1)C(C(=O)NCc1ccccc1)c1cccs1 (stereo not drawn) |  | 7.1 | 9 | > 20 | 0.7 | Active | 7.3 | 1.2 | 4.2 | 16.1 | 
5 | 3.07 | C#CC(=O)N(c1ccccc1)C(C(=O)NC1CCCCC1)c1cccs1 (stereo not drawn) | Active | > 10 | 14 | > 20 | 1.3 | Active | > 10 | 3.5 | > 10 | > 20 | Activity (MDA-MB-435 [17]): Active

— ChEMBL document CHEMBL1765030, “Discovery and preclinical evaluation of a novel class of cytotoxic propynoic acid carbamoyl methyl amides (PACMAs)” (J Med Chem, 2011)
